Source: PubChem BioAssay (Broad Institute)
Shown are actives, neighbours in structure and some others; about 2.2% of the full set was active somewhere.
CAL PDZ FP-1 – CAL PDZ (human) peptide binding inhibition; purified CAL PDZ, TMR-peptide fluorescence polarization, 1 h; inhibition, % at 24.9 µM; 0.92% of 300,000 active; AID 602252;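 active = mean inhibition of at least 30% with at least half of replicates also reaching 30%; inconclusive = no clear call, values can overlap the other calls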;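 also: 0% = DMSO neutral control and 100% = excess unlabeled competitor peptide PRC23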
CDK5 p35 inh – blocks human CDK5/p35 kinase activity | Q00535+Q15078 | Recombinant CDK5/p35, ADP-Glo luminescence, 60 min | inhibition, % at 10 µM | 0.01% of 330,000 active | AID 488839;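 active = highest replicate inhibition of at least 50% and at least 75% of replicates reaching 50%; inconclusive = only one of the two criteria met; inactive = both criteria failed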;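 also: plate controls were DMSO neutral control for no effect and GW8510 at 10 µM for full effect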
Rtt109 Vps75 – blocks Candida albicans Rtt109/Vps75 acetyltransferase activity | Q5AAJ8 | purified Rtt109/Vps75, ThioGlo CoA-SH fluorescence, 4 h | inhibition, % at 34.9 µM | 0.16% of 330,000 active;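 active = inhibition of at least 50% in every replicate; inconclusive = best replicate reaches 50% inhibition but some replicates fall short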
DYRK1A inh – inhibitors of rat Dyrk1A kinase; Q63470; ADP-Glo luminescence, NFATc1 peptide; inhibition, % at 12.5 µM; 0.43% of 310,000 active; in the data active = inhibition above about 50%;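 also: plate controls were vehicle with enzyme for no effect and no enzyme for full effect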
CAL PDZ FP-2 – inhibitors of human CAL PDZ peptide binding; purified CAL PDZ, TMR-peptide fluorescence polarization, 1 h; inhibition, % at 20 µM; 0.02% of 330,000 active;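 active = highest replicate inhibition of at least 40%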;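 also: plate controls were DMSO neutral control wells for no effect and unlabeled competitor peptide control wells for full effect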
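Test system: tagged CAL PDZ domain / Buffer or medium: sodium phosphate/NaCl buffer pH 7.4 with TCEP, IgG, Thesit / Reagent: TMR-labelled reporter peptide T*-PRC34 bound in PDZ groove / Compound dosing: single point, 20 µM / Schedule: 1 h incubation at room temperature before polarization reading / Technique: fluorescence polarization (mP) / Benchmarks: unlabelled peptide, DMSO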
dFosB act-1 – enhances mouse delta FosB homodimer DNA binding. P13346. purified delta FosB, TAMRA-CDK5 oligo fluorescence polarization; percent of positive-control signal above neutral wells. activation, % at 25 µM. 0.99% of 340,000 active;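 active = mean activation above about 17%, with every replicate also reaching it, limit read from the data, passing the limit was not always enough; inconclusive = only one of the two conditions met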
Target sequence (P13346 whole entry, looked up): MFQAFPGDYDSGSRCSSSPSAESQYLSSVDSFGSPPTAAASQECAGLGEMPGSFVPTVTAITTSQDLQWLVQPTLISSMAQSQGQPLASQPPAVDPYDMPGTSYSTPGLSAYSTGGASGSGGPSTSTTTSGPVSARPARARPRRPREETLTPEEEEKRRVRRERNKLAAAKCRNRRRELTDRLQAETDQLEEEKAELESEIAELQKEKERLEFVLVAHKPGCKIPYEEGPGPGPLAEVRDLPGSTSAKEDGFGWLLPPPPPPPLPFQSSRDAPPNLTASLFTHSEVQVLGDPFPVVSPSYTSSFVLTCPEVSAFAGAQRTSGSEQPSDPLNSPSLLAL
dFosB act-2 – delta FosB (mouse) homodimer activation; AID 588690; 2,400 tested, under 10 active; activation, % at 24.9 µM; shares compounds with dFosB act-1; purified delta FosB, TAMRA-CDK5 oligo fluorescence polarization; normalised: neutral wells 0, positive control 100;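 active = highest replicate activation at or above 34% and every replicate reaching that threshold; inconclusive = meets only one of the two criteria; inactive = meets neither criterion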;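 also: higher polarization means more probe DNA bound by delta FosB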
* marks the source's active call; other numbers are inactive results; ? = inconclusive; / = no result given; ! = a repeat was not active.

SMILES	CAL PDZ FP-1	CDK5 p35 inh	Rtt109 Vps75	DYRK1A inh	CAL PDZ FP-2	dFosB act-1	others
COC(=O)C1=C(c2ccc(OC)c(OC)c2)C[C@@H]2CC[C@H]1N2C(=O)N1CCC(C)CC1	41*	1	2	3	-4	2
Cc1ccc(-c2nc3ccccc3c(=O)n2-c2cccc(O)c2)cc1	58*	-1	3	5	-3	-12
O=C1CN=C(c2ccc(Br)cc2)c2oc3ccccc3c2N1	-3	0	-2	0	0	4
CCC(=Nc1ccccc1N)c1c(O)[nH]c(=O)[nH]c1=O	-1	1	-5	2	1	-1
COC(=O)C1=C(c2ccc(OC)c(OC)c2)C[C@@H]2CC[C@H]1N2C(=O)N1CCOCC1	-1	1	-1	-10	0	-15
CC(=NCc1cccnc1)c1c(O)n(-c2ccc(Cl)cc2)c(=O)[nH]c1=O	46*	0	-7	-2	0	12
O=C1CN=C(c2ccccc2)c2oc3ccc(Br)cc3c2N1	0	0	5	2	21	30*	dFosB act-2=-6
CN(C)c1ccc(/C=C/c2cc[n+](C)c3ccccc23)cc1	15	12	181*!	5	0	93*
CC(c1ccccc1F)n1cc(C(=O)Nc2ccc3nc[nH]c3c2)nn1 (stereo unspecified)	-4	0	2	/	-1	6
COc1ccc(OCC(=O)N2CCN(Cc3ccc4c(c3)OCO4)CC2)cc1	-1	-3	6	7	0	-4
CC[n+]1c(/C=C/C=C/c2ccc(N(C)C)cc2)sc2ccccc21	/	15	-9	18	1	155*
Cn1c(O)c(Cc2ccc(OCc3ccccc3)cc2)c(=O)n(C)c1=O	0	-1	-9	6	-3	-11
O=c1[nH]c(=S)[nH]c(O)c1N=Nc1ccc(S(=O)(=O)N2CCc3ccccc32)cc1	1	-2	-4	1	0	29*	dFosB act-2=8
COC(=O)C1=C(c2ccc(F)cc2OCc2ccccc2)C[C@@H]2CC[C@H]1N2C(=O)NC1CCCCC1	-1	0	-2	6	0	-6
O=c1[nH]c(=S)n(-c2ccccc2)c(O)c1/C=N/N1CCCCC1c1cccnc1 (stereo unspecified)	-1	0	1	-4	-2	39*
COc1cccc(CNCCc2ccc(F)cc2)c1	77*	-1	-5	45	0	-3
CCOc1ccc(C2C(C#N)=C(N)Oc3c2c(=O)oc2ccccc32)cc1 (stereo unspecified)	/	-1	-1	9	-2	21*	dFosB act-2=-3
CCOC(=O)c1cc(C)n(CCc2cnc[nH]2)c1C	-5	-2	-3	1	0	-2
CCOc1cc2c(cc1OCC)-n1cccc1C(c1cccc(OCC)c1O)NC2 (stereo unspecified)	-6	-2	-5	-2	-1	-4
CN(CC=CCN(C)P(=S)(N1CC1)N1CC1)P(=S)(N1CC1)N1CC1	34*	-1	1	3	-1	-3
Fc1ccc(NC2=NCCS2)cc1Cl	/	0	-2	3	0	-2
CC(=O)C1C(N2CC2)CC2C3CC=C4CC(O)CCC4(C)C3CCC21C (stereo unspecified)	/	1	-8	/	-3	36*	dFosB act-2=2
CCN1C(=O)C(=C/C=C/c2ccco2)C(=O)N(CC)C1=S	-14	-16	28	3	-3	57*
Clc1ccc(COC(Cn2ccnc2)c2ccc(Cl)cc2Cl)c(Cl)c1 (stereo unspecified)	0	-3	74*!	-4	-1	1
Oc1ccc2c3c1O[C@H]1[C@@H](O)CC[C@@]4(O)[C@@H](C2)N(CC2CCC2)CC[C@]314	0	0	-1	1	0	6
SMILES	CAL PDZ FP-1	CDK5 p35 inh	Rtt109 Vps75	DYRK1A inh	CAL PDZ FP-2	dFosB act-1	others
Cc1nc2ccccc2c(=O)n1-c1ccc([N+](=O)[O-])cc1	-3	-1	-2	-2	/	7
Cc1cccc(N2C(=O)NC(=O)/C(=C\c3ccc(N4CCOCC4)cc3)C2=O)c1	56*	-1	20	/	-1	2
COC(=O)C1=C(c2ccccc2OCc2ccccc2)C[C@@H]2CC[C@H]1N2C(=O)NCc1ccc(OC)c(OC)c1	-2	-2	1	-7	-1	-9
CCc1ccc(-n2c(O)c(/C=N/N3CCCCC3c3cccnc3)c(=O)[nH]c2=O)cc1 (stereo unspecified)	10	-1	-1	-2	0	-6
O=c1[nH]c(O)c(C=NCCc2ccccc2)c(=O)[nH]1	84*	1	-1	1	-1	11
NC(N)=Nc1ccc2[nH]c3c(c2c1)C[C@@]1(O)[C@H]2Cc4ccc(O)c5c4[C@@]1(CCN2CC1CC1)[C@H]3O5	9	0	18	10	1	41*
COc1ccc(-n2c(/C=C/c3ccc(O)cc3)nc3ccccc3c2=O)cc1	-3	1	-6	3	0	-6
O=C1NC(=O)N(c2cccc(Cl)c2)C(=O)/C1=C\c1ccc(Sc2nc3ccccc3[nH]2)o1	-1	3	13	1	-3	49*
Cc1nc2ccccc2c(=O)n1-c1cccc(O)c1	0	-1	-21	11	/	-4
Cc1sc2ncnc(N3CCC(C(=O)Nc4ccc(C#N)c(Cl)c4)CC3)c2c1C	/	-3	1	/	-1	32*	dFosB act-2=-3
COC(=O)C(Cc1ccc(N(CCCl)CCCl)cc1)N=Cc1ccccc1O (stereo unspecified)	-3	0	-1	0	0	-9
CC1CN=C(Nc2ccc(F)c(Cl)c2)S1 (stereo unspecified)	54*	0	-8	/	0	-4
CN(C)c1ccc(/C=C/C=C/c2sc3ccccc3[n+]2C)cc1	/	4	-1	5	1	?
O=[N+]([O-])c1c2ccccc2cc2ccccc12	-27	0	16	/	0	8
CC(C)N1C(=O)/C(=C/C=C/c2ccco2)C(=O)N(Cc2ccco2)C1=O	-2	-1	1	4	-2	-15
CC(=NCCc1ccccc1)c1c(O)[nH]c(=O)[nH]c1=O	-6	1	-9	-6	1	-3
O=C1NC(=O)N(c2ccccc2F)C(=O)/C1=C/c1ccc(Sc2nc3ccccc3[nH]2)o1	-5	-1	38	/	-4	27*
O=C(NC1CCCCC1)Oc1cc2oc(=O)sc2cc1Cl	-3	0	89*	-3	-1	-1
Cc1cc(/C=C2\C(=O)NC(=O)N(Cc3ccccc3)C2=O)c(C)n1C1CC1	-5	0	3	-2	-1	43*
Cc1nc2ccc(Cl)cc2c(=O)n1-c1ccc([N+](=O)[O-])cc1	75*	-2	-8	4	/	-6
